Measured values from ChEMBL document CHEMBL1144880, “Identification of phenylisoxazolines as novel and viable antibacterial agents active against Gram-positive pathogens” (J Med Chem, 2003).
In brackets after ≈: the same amount, converted by molar mass.

Assays:
Type in all cases: functional
Enterococcus faecalis = assay: In vitro minimum inhibitory concentration (MIC) against Enterococcus faecalis UC9217
Procedure, shortened: (§1)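 MIC determined by standard broth microdilution, defined as the lowest drug concentration (µg/mL) inhibiting visible growth.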

Escherichia coli = assay: In vitro minimum inhibitory concentration (MIC) against Escherichia coli UC6674; procedure, shortened: as §1
Haemophilus influenzae = assay: In vitro minimum inhibitory concentration (MIC) against Haemophilus influenzae UC30063; procedure, shortened: as §1
Moraxella catarrhalis = assay: In vitro minimum inhibitory concentration (MIC) against Moraxella catarrhalis UC30610; procedure, shortened: as §1
Streptococcus pneumoniae = assay: In vitro minimum inhibitory concentration (MIC) against Streptococcus pneumoniae UC9912; procedure, shortened: as §1
Staphylococcus aureus [1] = assay: In vitro minimum inhibitory concentration (MIC) against Staphylococcus aureus UC12673; procedure, shortened: as §1
Staphylococcus aureus [2] = assay: In vitro minimum inhibitory concentration (MIC) against Staphylococcus aureus UC9213; procedure, shortened: as §1
[3] = system: Staphylococcus epidermidis; assay: In vitro minimum inhibitory concentration (MIC) against Staphylococcus epidermidis UC12084; procedure, shortened: as §1
Mus musculus = assay: In Vivo effective dose required for antibacterial activity in a systemic mouse infection model (SMIM) upon peroral administration against Staphylococcus aureus UC9213; conditions: po
Procedure, shortened: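 Compound was given orally at 1 and 5 h after infection. Deaths were monitored for at least 6 days, and ED50 (dose curing 50% of mice) was calculated by probit analysis.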

Row | SMILES | MIC (Enterococcus faecalis) [µg/mL] | MIC (Escherichia coli) [µg/mL] | MIC (Haemophilus influenzae) [µg/mL] | MIC (Moraxella catarrhalis) [µg/mL] | MIC (Streptococcus pneumoniae) [µg/mL] | MIC (Staphylococcus aureus [1]) [µg/mL] | MIC (Staphylococcus aureus [2]) [µg/mL] | MIC [3] [µg/mL] | ED50 (Mus musculus) [mg/kg]
1 | CC(=O)NC[C@@H]1CC(c2cc(F)c(N3CCOCC3)c(F)c2)=NO1 | > 16 | > 16 | > 16 | > 16 | > 16 | > 16 | > 16 | > 16 | –
2 | C/C(S)=N/C[C@H]1CC(c2cc(F)c(N3CCOCC3)c(F)c2)=NO1 | 1 (≈ 2.81 µM) | > 16 | 16 (≈ 45 µM) | 2 (≈ 5.63 µM) | 0.25 (≈ 0.703 µM) | 1 (≈ 2.81 µM) | 1 (≈ 2.81 µM) | 0.25 (≈ 0.703 µM) | > 20
3 | C/C(S)=N/C[C@H]1CC(c2cc(F)c(-n3ccnc3)c(F)c2)=NO1 | 8 (≈ 23.8 µM) | > 16 | > 16 | > 16 | 2 (≈ 5.95 µM) | 4 (≈ 11.9 µM) | 4 (≈ 11.9 µM) | 2 (≈ 5.95 µM) | –
4 | CC(=O)NC[C@H]1CC(c2cc(F)c(N3CCNCC3)c(F)c2)=NO1 | 4 (≈ 11.8 µM) | > 16 | 8 (≈ 23.6 µM) | 8 (≈ 23.6 µM) | 0.25 (≈ 0.739 µM) | 4 (≈ 11.8 µM) | 4 (≈ 11.8 µM) | 0.5 (≈ 1.48 µM) | –
5 | CC(=O)NCC1CC(c2ccc(N3CCN(C(=O)CO)CC3)cc2)=NO1 (centres undefined) | 16 (≈ 44.4 µM) | > 16 | > 16 | > 16 | 4 (≈ 11.1 µM) | 8 (≈ 22.2 µM) | 16 (≈ 44.4 µM) | 4 (≈ 11.1 µM) | –
6 | CC(=O)NCC1CC(c2cc(F)c(N3CCOCC3)c(Cl)c2)=NO1 (centres undefined) | 16 (≈ 45 µM) | > 16 | > 16 | > 16 | 4 (≈ 11.2 µM) | 8 (≈ 22.5 µM) | 8 (≈ 22.5 µM) | 8 (≈ 22.5 µM) | –
7 | COC(=O)N1CC=C(c2ccc(C3=NOC(CNC(C)=O)C3)cc2)CC1 (centres undefined) | 16 (≈ 44.8 µM) | > 16 | > 16 | > 16 | 4 (≈ 11.2 µM) | 16 (≈ 44.8 µM) | 16 (≈ 44.8 µM) | 8 (≈ 22.4 µM) | –
8 | CC(=O)NCC1CC(c2ccc(C3=CCN(C(=O)CO)CC3)cc2)=NO1 (racemic) | 8 (≈ 22.4 µM) | > 16 | > 16 | > 16 | 2 (≈ 5.6 µM) | 4 (≈ 11.2 µM) | 4 (≈ 11.2 µM) | 4 (≈ 11.2 µM) | –
9 | CC(=O)NCC1CC(c2cc(F)c(N3CCOCC3)c(F)c2)=NO1 (racemic) | 8 (≈ 23.6 µM) | > 16 | > 16 | 16 (≈ 47.2 µM) | 2 (≈ 5.89 µM) | 8 (≈ 23.6 µM) | 8 (≈ 23.6 µM) | 4 (≈ 11.8 µM) | –
10 | COC(=O)N1CC=C(c2ccc(-c3cc(CNC(C)=O)on3)cc2)CC1 | > 16 | > 16 | > 16 | > 16 | > 16 | > 16 | > 16 | > 16 | –
11 | CC(=O)NC[C@@H]1CC(c2ccc(C3=CCN(C(=O)CO)CC3)cc2)=NO1 | > 16 | > 16 | > 16 | > 16 | > 16 | > 16 | > 16 | > 16 | –

The next lines start with results.

Row | MIC (Enterococcus faecalis) [µg/mL] | MIC (Escherichia coli) [µg/mL] | MIC (Haemophilus influenzae) [µg/mL] | MIC (Moraxella catarrhalis) [µg/mL] | MIC (Streptococcus pneumoniae) [µg/mL] | MIC (Staphylococcus aureus [1]) [µg/mL] | MIC (Staphylococcus aureus [2]) [µg/mL] | MIC [3] [µg/mL] | SMILES | ED50 (Mus musculus) [mg/kg]
12 | 1 (≈ 3.06 µM) | > 16 | 16 (≈ 49 µM) | 4 (≈ 12.3 µM) | < 0.125 | 0.5 (≈ 1.53 µM) | 1 (≈ 3.06 µM) | 0.25 (≈ 0.766 µM) | CC(=O)NC[C@H]1CC(c2ccc(-n3ccc(C#N)c3)c(F)c2)=NO1 | –
13 | 8 (≈ 21.1 µM) | > 16 | > 16 | 16 (≈ 42.3 µM) | 2 (≈ 5.29 µM) | 8 (≈ 21.1 µM) | 8 (≈ 21.1 µM) | 4 (≈ 10.6 µM) | CC(=O)NCC1CC(c2ccc(N3CCN(C(=O)CO)CC3)c(F)c2)=NO1 (racemic) | –
14 | 4 (≈ 13.2 µM) | > 16 | > 16 | 16 (≈ 52.9 µM) | 1 (≈ 3.31 µM) | 2 (≈ 6.62 µM) | 2 (≈ 6.62 µM) | 1 (≈ 3.31 µM) | CC(=O)NC[C@H]1CC(c2ccc(-n3ccnc3)c(F)c2)=NO1 | –
15 | > 16 | > 16 | > 16 | > 16 | > 16 | > 16 | > 16 | > 16 | CC(=O)NCC1CC(c2ccc(Br)cc2)=NO1 (centres undefined) | –
16 | 1 (≈ 3.15 µM) | > 16 | > 16 | 4 (≈ 12.6 µM) | 0.5 (≈ 1.58 µM) | 1 (≈ 3.15 µM) | 1 (≈ 3.15 µM) | 0.5 (≈ 1.58 µM) | C/C(S)=N/C[C@H]1CC(c2ccc(-n3cccc3)c(F)c2)=NO1 | –
17 | > 16 | > 16 | > 16 | > 16 | > 16 | > 16 | > 16 | > 16 | CC(=O)NC[C@H]1CC(c2ccc(F)c(F)c2)=NO1 | –
18 | 8 (≈ 26.2 µM) | > 16 | > 16 | > 16 | 2 (≈ 6.55 µM) | 4 (≈ 13.1 µM) | 4 (≈ 13.1 µM) | 4 (≈ 13.1 µM) | CC(=O)NC[C@H]1CC(c2ccc(N3CCCC3)c(F)c2)=NO1 | –
19 | 8 (≈ 25 µM) | > 16 | > 16 | > 16 | 2 (≈ 6.24 µM) | 4 (≈ 12.5 µM) | 8 (≈ 25 µM) | 2 (≈ 6.24 µM) | CC(=O)NC[C@H]1CC(c2cc(F)c(-n3ccnc3)c(F)c2)=NO1 | –
20 | > 16 | > 16 | > 16 | > 16 | 4 (≈ 13.2 µM) | 16 (≈ 52.8 µM) | > 16 | 8 (≈ 26.4 µM) | CC(=O)NC[C@H]1CC(c2ccc(-n3cncn3)c(F)c2)=NO1 | –
21 | > 16 | > 16 | > 16 | > 16 | > 16 | > 16 | > 16 | > 16 | CC(=O)NC[C@@H]1CC(c2ccc(N3CCN(C(=O)CO)CC3)c(F)c2)=NO1 | –
22 | 2 (≈ 6.77 µM) | > 16 | 16 (≈ 54.2 µM) | 8 (≈ 27.1 µM) | 0.25 (≈ 0.846 µM) | 2 (≈ 6.77 µM) | 1 (≈ 3.39 µM) | 0.5 (≈ 1.69 µM) | CC(=O)NC[C@H]1CC(c2ccc(-c3ccncc3)cc2)=NO1 | –
23 | 8 (≈ 23.4 µM) | > 16 | > 16 | > 16 | 2 (≈ 5.86 µM) | 8 (≈ 23.4 µM) | 8 (≈ 23.4 µM) | 4 (≈ 11.7 µM) | CC(=O)NCC1CC(c2ccc(C3=CCN(C(C)=O)CC3)cc2)=NO1 (centres undefined) | –
24 | 16 (≈ 52.9 µM) | > 16 | > 16 | > 16 | 4 (≈ 13.2 µM) | 16 (≈ 52.9 µM) | 16 (≈ 52.9 µM) | 4 (≈ 13.2 µM) | CC(=O)NC[C@H]1CC(c2ccc(-n3cccn3)c(F)c2)=NO1 | –
25 | 4 (≈ 13.3 µM) | > 16 | > 16 | 16 (≈ 53.1 µM) | 0.5 (≈ 1.66 µM) | 2 (≈ 6.64 µM) | 2 (≈ 6.64 µM) | 0.5 (≈ 1.66 µM) | CC(=O)NC[C@H]1CC(c2ccc(-n3cccc3)c(F)c2)=NO1 | –
26 | 4 (≈ 12.2 µM) | > 16 | 16 (≈ 48.9 µM) | 8 (≈ 24.4 µM) | 0.5 (≈ 1.53 µM) | 2 (≈ 6.11 µM) | 2 (≈ 6.11 µM) | 1 (≈ 3.06 µM) | CC(=O)NC[C@H]1CC(c2ccc(-n3cc(C#N)cn3)c(F)c2)=NO1 | –
